Key:
Plasmodium falciparum [1] = assay: Antimalarial activity against chloroquine-resistant Plasmodium falciparum FcB1; type: functional, organism-based
Outline: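 P. falciparum FcB1 (chloroquine-resistant) growth inhibition; IC50 reported as mean ± SD of two to three independent experiments.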

MRC5 [2] = assay: Cytotoxicity against human diploid embryonic lung MRC5 cells by colorimetric MTT assay; type: functional
Outline: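 Human MRC5 cells were used, with the value reported as CC50 in µM. Results are given as the mean ± SD of two to three independent experiments.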

Plasmodium falciparum [3] = assay: Growth inhibition of chloroquine-resistant Plasmodium falciparum FcB1 at 1 uM; type: functional
MRC5 [4] = assay: Relative antimalarial activity to cytotoxicity as selectivity index (CC50/IC50); type: functional

## Cc1ccc(O)c(/C=N/NC(=O)c2ccc(C(C)(C)C)cc2)c1
Plasmodium falciparum [1]
  IC50: 2.2 µM
MRC5 [2]
  CC50: 16.3 µM
Plasmodium falciparum [3]
  inhibition at 1 µM: 65%
MRC5 [4]
  Ratio CC50/IC50: 7.4

## CCN(CC)CCCC(C)Nc1ccnc2cc(Cl)ccc12 (centres undefined) [CHLOROQUINE]
MRC5 [2]
  CC50: 50 µM

## CCN(CC)c1ccc(/C=N/NC(=O)c2ccccc2)c(O)c1
Plasmodium falciparum [1]
  IC50: 1.1 µM
MRC5 [2]
  CC50: 1.1 µM
Plasmodium falciparum [3]
  inhibition at 1 µM: 60%
MRC5 [4]
  Ratio CC50/IC50: 1

## COc1ccc(C(=O)N/N=C/c2cc(C(C)(C)C)ccc2O)cc1
Plasmodium falciparum [1]
  IC50: 2.3 µM
MRC5 [2]
  CC50: > 100 µM
Plasmodium falciparum [3]
  inhibition at 1 µM: 53%

## CCN(CC)c1ccc(/C=N/NC(=O)c2ccc([N+](=O)[O-])cc2)c(O)c1
Plasmodium falciparum [1]
  IC50: 1 µM
MRC5 [2]
  CC50: 2.5 µM
Plasmodium falciparum [3]
  inhibition at 1 µM: 69%
MRC5 [4]
  Ratio CC50/IC50: 2.5

## CCN(CC)c1ccc(/C=N/NC(=O)c2ccc(C(C)(C)C)cc2)c(O)c1
Plasmodium falciparum [1]
  IC50: 0.9 µM
MRC5 [2]
  CC50: 1.1 µM
Plasmodium falciparum [3]
  inhibition at 1 µM: 73%
MRC5 [4]
  Ratio CC50/IC50: 1

## CC(C)(C)c1ccc(O)c(/C=N/NC(=O)c2ccccc2)c1
Plasmodium falciparum [1]
  IC50: 1.3 µM
MRC5 [2]
  CC50: 2.6 µM
Plasmodium falciparum [3]
  inhibition at 1 µM: 59%
MRC5 [4]
  Ratio CC50/IC50: 2

## CC(C)(C)c1ccc(C(=O)N/N=C/c2cc(Br)ccc2O)cc1
Plasmodium falciparum [1]
  IC50: 1.7 µM
MRC5 [2]
  CC50: > 100 µM
Plasmodium falciparum [3]
  inhibition at 1 µM: 52%

## CC(C)(C)c1ccc(O)c(/C=N/NC(=O)c2cccs2)c1
Plasmodium falciparum [1]
  IC50: 1.6 µM
MRC5 [2]
  CC50: 12 µM
Plasmodium falciparum [3]
  inhibition at 1 µM: 52%
MRC5 [4]
  Ratio CC50/IC50: 7.5

## CC(C)(C)c1ccc(O)c(/C=N/NC(=O)c2ccc(Cl)cc2)c1
Plasmodium falciparum [1]
  IC50: 2.9 µM
MRC5 [2]
  CC50: 3.6 µM
Plasmodium falciparum [3]
  inhibition at 1 µM: 69%
MRC5 [4]
  Ratio CC50/IC50: 1

## Cc1ccc(O)c(/C=N/NC(=O)c2ccc(Cl)cc2)c1
Plasmodium falciparum [1]
  IC50: 1.9 µM
MRC5 [2]
  CC50: > 100 µM
Plasmodium falciparum [3]
  inhibition at 1 µM: 52%

## CC(C)(C)c1ccc(O)c(/C=N/NC(=O)c2ccc([N+](=O)[O-])cc2)c1
Plasmodium falciparum [1]
  IC50: 1.6 µM
MRC5 [2]
  CC50: 1.1 µM
Plasmodium falciparum [3]
  inhibition at 1 µM: 81%
MRC5 [4]
  Ratio CC50/IC50: 1

## CCN(CC)c1ccc(/C=N/NC(=O)c2ccncc2)c(O)c1
Plasmodium falciparum [3]
  inhibition at 1 µM: 18%

## O=C(N/N=C/c1ccc(O)cc1O)c1cccnc1
Plasmodium falciparum [3]
  inhibition at 1 µM: 23%

## O=C(N/N=C/c1cc(O)ccc1O)c1cccnc1
Plasmodium falciparum [3]
  inhibition at 1 µM: 7%

## CC(C)(C)c1ccc(C(=O)N/N=C/c2cc(O)ccc2O)cc1
Plasmodium falciparum [3]
  inhibition at 1 µM: 38%

## COc1ccc(O)c(/C=N/NC(=O)c2cccs2)c1
Plasmodium falciparum [3]
  inhibition at 1 µM: 24%

## COc1ccc(O)c(/C=N/NC(=O)c2ccc(O)cc2)c1
Plasmodium falciparum [3]
  inhibition at 1 µM: 20%

## O=C(N/N=C/c1cccc(O)c1O)c1ccncc1
Plasmodium falciparum [3]
  inhibition at 1 µM: 11%
